# Measurements: ChEMBL document CHEMBL3352113, “Cytoprotective pyridinol antioxidants as potential therapeutic agents for neurodegenerative and mitochondrial diseases” (Bioorg Med Chem, 2014)
# Activity calls are given as the source filed them. The rule behind the calls is not given here.
# Tests used:
# Lymphocyte [1] = experiment: Inhibition of oxidative stress-induced mitochondrial membrane depolarization in diethyl maleate-treated human lymphocytes obtained from FRDA patient assessed as cells with intact mitochondrial membrane potential at 500 nM pretreated for 16 hrs using TMRM by FACS analysis (reference value: 95%); format: functional; design: scale not given: the % may be the effect or the level left
# Lymphocyte [2] = experiment: Cytoprotective activity in human lymphocytes obtained from Leigh's syndrome patient assessed as viable cells at 2.5 uM after 16 hrs by trypan blue exclusion assay; format: functional; details: read-out: Activity
# Procedure, shortened: (§1)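 Lymphocytes from FRDA or Leigh's syndrome patients, grown in RPMI-1640 with 15% fetal calf serum and 2 mM glutamine, kept in log phase. Test agents at 0.1, 0.5 and 2.5 µM; diethyl maleate (DEM) added to deplete glutathione and induce oxidative stress. Viability expressed relative to untreated cells (100%). Values are mean ± SD/SEM as tabulated.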
# Lymphocyte [3] = experiment: Inhibition of ROS generation in diethyl maleate-treated human lymphocytes obtained from FRDA patient compound pretreated at 100 to 500 nM for 16 hrs using DCFH-DA by FACS analysis; format: functional, cell-based
# Procedure, shortened: (§2)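 FRDA lymphocytes pretreated with compounds at 100, 250 and 500 nM for 16 h, then given DEM for 80 min to raise ROS. Stained with DCFH-DA for 15 min, then DCF fluorescence read by flow cytometry. Reported as % ROS scavenging; mean ± SEM of three experiments run in duplicate.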
# Lymphocyte [4] = experiment: Cytoprotective activity in human lymphocytes obtained from Leigh's syndrome patient assessed as viable cells after 16 hrs by trypan blue exclusion assay; format: functional, cell-based; procedure, shortened: as §1
# Lymphocyte [5] = experiment: Increase in ATP production in CoQ10-deficient lymphocytes (unknown origin) assessed as cellular ATP level at 10 uM after 48 hrs using luciferin-luciferase reaction by bioluminescence assay relative to control; format: functional
# Procedure, shortened: (§3)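 CoQ10-deficient lymphocyte line GM17932 grown in glucose-free RPMI 1640 with 25 mM galactose, 2 mM glutamine and 10% dialyzed FBS, forcing oxidative phosphorylation. Incubated with compounds at 5, 10 or 25 µM for 48 h. Total intracellular ATP measured by luciferin–luciferase reaction, expressed as % of untreated control.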
# Lymphocyte [6] = experiment: Cytoprotective activity in human lymphocytes obtained from Leigh's syndrome patient assessed as viable cells at 0.1 uM after 16 hrs by trypan blue exclusion assay; format: functional; details: read-out: Activity; procedure, shortened: as §1
# Bos taurus [7] = organism: Bos taurus; experiment: Inhibition of bovine heart mitochondrial NADH oxidase complex I/III/IV assessed as remaining activity at 10 uM by spectrophotometry relative to untreated control
# [8] = Metabolic stability in bovine liver microsomes at 25 uM after 30 mins by reverse phase HPLC analysis; format: ADME, Bos taurus; details: cattle, read-out: Stability
# Procedure, shortened: (§4)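 Compounds incubated 30 min with activated bovine liver microsomes. Remaining parent compound quantified by reversed-phase HPLC and expressed as % recovered; mean ± SD.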
# Lymphocyte [9] = experiment: Cytoprotective activity in human lymphocytes obtained from FRDA patient assessed as viable cells at 0.1 uM after 16 hrs by trypan blue exclusion assay; format: functional; details: read-out: Activity; procedure, shortened: as §1
# Lymphocyte [10] = experiment: Cytoprotective activity in human lymphocytes obtained from FRDA patient assessed as viable cells at 2.5 uM after 16 hrs by trypan blue exclusion assay; format: functional; details: read-out: Activity; procedure, shortened: as §1
# [11] = Drug metabolism in bovine liver microsomes at 25 uM after 30 mins by reverse phase HPLC analysis; format: ADME, Bos taurus; details: cattle, read-out: Drug metabolism; procedure, shortened: as §4
# Lymphocyte [12] = experiment: Cytoprotective activity in human lymphocytes obtained from Leigh's syndrome patient assessed as viable cells at 0.5 uM after 16 hrs by trypan blue exclusion assay; format: functional; details: read-out: Activity; procedure, shortened: as §1
# Lymphocyte [13] = experiment: Cytoprotective activity in human lymphocytes obtained from FRDA patient assessed as viable cells at 0.5 uM after 16 hrs by trypan blue exclusion assay; format: functional; details: read-out: Activity; procedure, shortened: as §1
# Bos taurus [14] = organism: Bos taurus; experiment: Inhibition of bovine heart mitochondrial NADH oxidase complex I/III/IV assessed as remaining activity at 1 uM by spectrophotometry relative to untreated control
# Lymphocyte [15] = experiment: Inhibition of oxidative stress-induced mitochondrial membrane depolarization in diethyl maleate-treated human lymphocytes obtained from FRDA patient assessed as cells with intact mitochondrial membrane potential at 250 nM pretreated for 16 hrs using TMRM by FACS analysis (reference value: 95%); format: functional; design: scale not given: the % may be the effect or the level left
# Lymphocyte [16] = experiment: Inhibition of ROS generation in diethyl maleate-treated human lymphocytes obtained from FRDA patient compound pretreated for 16 hrs using DCFH-DA by FACS analysis; format: functional, cell-based; procedure, shortened: as §2
# Bos taurus [17] = organism: Bos taurus; experiment: Inhibition of bovine heart mitochondrial NADH oxidase complex I/III/IV assessed as remaining activity by spectrophotometry relative to untreated control
# Lymphocyte [18] = experiment: Inhibition of oxidative stress-induced mitochondrial membrane depolarization in diethyl maleate-treated human lymphocytes obtained from FRDA patient assessed as cells with intact mitochondrial membrane potential pretreated for 16 hrs using TMRM by FACS analysis; format: functional, cell-based
# Lymphocyte [19] = experiment: Inhibition of lipid peroxidation in diethyl maleate-treated human lymphocytes obtained from FRDA patient at 100 to 250 nM after 16 hrs using C11-BODIPY581/591 by FACS analysis; format: functional, cell-based
# Procedure, shortened: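 FRDA lymphocytes depleted of glutathione with DEM, probed with C11-BODIPY581/591. Green (oxidized) fluorescence read by flow cytometry at 490/510 nm. Median mean fluorescence taken relative to untreated control and converted to % lipid peroxidation scavenging; mean ± SEM, n = 3.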
# Bos taurus [20] = organism: Bos taurus; experiment: Inhibition of bovine heart mitochondrial NADH oxidase complex I/III/IV assessed as remaining activity at 5 uM by spectrophotometry relative to untreated control
# Lymphocyte [21] = experiment: Inhibition of oxidative stress-induced mitochondrial membrane depolarization in diethyl maleate-treated human lymphocytes obtained from FRDA patient assessed as cells with intact mitochondrial membrane potential at 100 nM pretreated for 16 hrs using TMRM by FACS analysis (reference value: 95%); format: functional; design: scale not given: the % may be the effect or the level left
# Lymphocyte [22] = experiment: Cytoprotective activity in human lymphocytes obtained from FRDA patient assessed as viable cells after 16 hrs by trypan blue exclusion assay; format: functional, cell-based; procedure, shortened: as §1
# Lymphocyte [23] = experiment: Increase in ATP production in CoQ10-deficient lymphocytes (unknown origin) assessed as cellular ATP level at 25 uM after 48 hrs using luciferin-luciferase reaction by bioluminescence assay relative to control; format: functional; procedure, shortened: as §3
# Lymphocyte [24] = experiment: Increase in ATP production in CoQ10-deficient lymphocytes (unknown origin) assessed as cellular ATP level at 5 uM after 48 hrs using luciferin-luciferase reaction by bioluminescence assay relative to control; format: functional; procedure, shortened: as §3
compound,measurement,setting,value
CCCCCCCCCCCCCCCCc1c(C)c(N(C)C)nc(C)c1O,Activity,Lymphocyte [1],91%
same,viability at 2.5 µM,Lymphocyte [2],85%
same,inhibition,Lymphocyte [3],Active
same,Activity,Lymphocyte [4],Dose-dependent effect
same,Activity,Lymphocyte [5],80%
same,viability at 0.1 µM,Lymphocyte [6],11%
same,Activity,Bos taurus [7],86%
same,"remaining at 0.5 h, 25 µM",[8],70%
same,viability at 0.1 µM,Lymphocyte [9],52%
same,viability at 2.5 µM,Lymphocyte [10],84%
same,"metabolised at 0.5 h, 25 µM",[11],20%
same,viability at 0.5 µM,Lymphocyte [12],56%
same,viability at 0.5 µM,Lymphocyte [13],75%
same,Activity,Bos taurus [14],95%
same,Activity,Lymphocyte [15],83%
same,inhibition,Lymphocyte [16],Dose-dependent effect
same,inhibition,Bos taurus [17],Dose-dependent effect
same,inhibition,Lymphocyte [18],Dose-dependent effect
same,inhibition,Lymphocyte [19],Active
same,Activity,Bos taurus [20],93%
same,Activity,Lymphocyte [21],62%
same,Activity,Lymphocyte [22],Dose-dependent effect
same,Activity,Lymphocyte [23],37%
same,Activity,Lymphocyte [24],96%
